Assay outcomes from PubChem.
Diaphorase inh: diaphorase inhibition or chemical oxidation counter-screen; 0.69% of 190,000 active; diaphorase resazurin-to-resorufin fluorescence, NADH, 16 min; bacterial (C. kluyveri) enzyme, not human; AID 1217; inhibition, % at 20 µM;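 active = primary screen inhibition at 20 µM above a set limit, cut at about 50% in these data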
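System: Diaphorase enzyme from Clostridium kluyveri | Amount: Enzyme working solution with 0.14 U/mL diaphorase | Benchmarks: No-NADH positive control and DMSO neutral control | Signal: Fluorescence of resorufin formed from resazurin, Ex 544/Em 590 nm | Schedule: 16-min room-temperature incubation before reading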
L major viab: Leishmania major promastigote growth inhibition; Leishmania major promastigotes, resazurin fluorescence viability; inhibition, % at 10 µM; 9% of 200,000 active;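 also: promastigotes grown with compound for 44 hours at 28 °C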
Redox H2O2 prof: compounds producing H2O2 with reducing agent – biochemical, NIH compound library profiling, artefact control for MLSCN library redox annotation, primary screen | DTT-dependent redox cycling H2O2, phenol red/HRP absorbance; 100% = 100 µM peroxide control, 0% = buffer | activation, % at 10 µM | 0.03% of 200,000 active | AID 878;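 active = activation of at least 50% relative to the plate's high and low controls in the primary single-dose screen; inactive = activation below 50%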;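 also: compound incubated with DTT at 0.8 mM final as the reducing agent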
G6PDH counter: L. mesenteroides G6PDH inhibition counter-screen; 0.12% of 200,000 active; Purified L. mesenteroides G6PDH, diaphorase/resazurin coupled fluorescence, 45 min; inhibition, % at 5 µM
PfGluPho inh: PfG6PD (Plasmodium falciparum) enzyme inhibition. inhibition, % at 20 µM. 0.78% of 350,000 active. PfGluPho enzyme, NADPH resazurin-diaphorase fluorescence;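 active = inhibition reaching at least a set limit at 20 µM in the primary screen, cut at about 59% in these data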
Diaph act CS: counter-screen for diaphorase-based assays: diaphorase activators and chemical reducers; Diaphorase/resazurin coupled assay, resorufin fluorescence, 16 min; hits give high values; 1 = vehicle wells, 0 = NADH-free wells; activation factor at 20 µM; 0.005% of 190,000 active;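 active = diaphorase activity raised at least twofold by the compound at 20 µM; inactive = activation factor below 2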
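Material: purified diaphorase enzyme from Clostridium kluyveri / Medium: HEPES pH 7.4 buffer with MgCl2 and Tween 20 / Schedule: enzyme reaction of 16 min at room temperature / Measured by: resorufin fluorescence, excitation 544 nm, emission 590 nm / Evaluation: rise in resorufin formation, marking diaphorase activation or chemical reduction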
Hits are given with their value; i = inactive; nt = no result shown. Only a selection was taken, and hits are over-represented in it overall. Rule as the data show it, unless noted: active = inhibition above about 50%; inactive = the rest.

SMILES	Diaphorase inh	L major viab	Redox H2O2 prof	G6PDH counter	PfGluPho inh	Diaph act CS
O=C(COC(=O)CCc1nc2ccccc2c(=O)[nH]1)NC(=O)NC1CCCC1	i	52.8	i	i	i	i
C=CCn1c(SCC(=O)c2c(N)n(C)c(=O)n(C)c2=O)nnc1-c1ccoc1C	nt	nt	nt	nt	i	nt
CC1CN(C2CCN(C(=O)c3cccc(Cl)c3)CC2)CC(C)O1 (centres undefined)	i	91.0	i	i	i	i
c1ccc(CNc2nc(-c3ccccc3)nc3ccccc23)cc1	nt	nt	nt	nt	i	nt
O=S(=O)(Nc1cccc(-c2cn3cccnc3n2)c1)c1ccc(F)cc1	i	71.1	i	i	i	i
CC(C)(C)/C(Cn1cncn1)=N\OC(=O)Nc1ccc(Cl)cc1	i	84.9	i	i	i	i
CCOc1ccc(OCC)c(NS(=O)(=O)c2ccc3c(c2)CCN3C(=O)C2CCC2)c1	i	99	i	i	i	i
NC(=O)c1cc2ccccc2o/c1=N/NC(=O)c1cccs1	69	i	i	i	i	i
O=C(CCNc1ccccc1)c1cccc([N+](=O)[O-])c1	i	96	i	i	i	i
CCC(C)NC(=O)COC(=O)c1ccccc1OCC(=O)Nc1ccc(Br)cc1 (centres undefined)	i	i	i	i	i	i
CC(C)(C)c1cc(N)n2nc(C(C)(C)C)cc2n1	i	65.8	i	i	i	i
CCOC(=O)c1ccc2c(c1)C1C=CCC1C(C(=O)O)N2 (centres undefined)	61.7	i	i	i	nt	i
CCc1ccc(NC(=O)C(C)Oc2nnc(-c3cccs3)c(-c3cccs3)n2)cc1 (centres undefined)	i	84.1	i	i	i	i
COc1ccc(-c2nsc(SCC(=O)NCc3ccc4c(c3)OCO4)n2)cc1	i	98.8	i	i	i	i
CCCN(CCC)C(=O)c1cc2c(=O)[nH]c3ccc(C)cc3c2s1	i	i	i	i	i	i
CCC1CCCCN1CCCNC(=O)C1CCN(Cc2nc(-c3ccc(Cl)cc3)oc2C)CC1 (centres undefined)	nt	nt	nt	nt	i	nt
Cc1ccc(Nc2cc(C)nc3ncnn23)cc1	nt	nt	nt	nt	i	nt
CCC(=O)N1CCc2cc(S(=O)(=O)NCCc3ccc(S(N)(=O)=O)cc3)ccc21	nt	nt	nt	nt	i	nt
COc1ccc(C(C)=O)cc1COC(=O)c1cc(=O)c2ccccc2o1	nt	nt	nt	nt	i	nt
CCc1nc2sc3c(c2c(=O)n1CCO)CCC3	nt	nt	nt	nt	i	nt
CC(C)(C)NCc1ccc(OCc2cccs2)cc1	i	99.9	i	i	i	i
c1cnc2ccc(C(c3nnnn3C3CCCC3)N3CCN(c4nc5ccccc5s4)CC3)cc2c1 (centres undefined)	i	89	i	i	i	i
CC(=O)NC(CC(=O)N1CCCC1)c1ccccc1 (centres undefined)	nt	nt	nt	nt	i	nt
S=C(NCc1ccc(Cl)cc1)NCc1ccco1	nt	nt	nt	nt	i	nt
CCCCNC(=S)Nc1ccc(-c2nc3ccc(C)cc3s2)cc1	i	i	i	i	i	i
SMILES	Diaphorase inh	L major viab	Redox H2O2 prof	G6PDH counter	PfGluPho inh	Diaph act CS
CCOC(=O)N/N=C(/C)c1ccc([N+](=O)[O-])o1	i	96	i	i	nt	i
COc1ccc(CNCCC(c2ccccc2)c2ccc3c(c2)OCO3)cc1 (centres undefined)	i	100	i	i	i	i
CC(=O)NC1(C(F)(F)F)C(=O)Nc2c1c(=O)[nH]c(=O)n2-c1ccccc1 (centres undefined)	nt	nt	nt	nt	i	nt
CC(=O)NCc1cc(-c2nn(C)c(=O)c3ccccc23)ccc1C	i	i	i	i	i	i
COC(=O)c1ccccc1NC(=O)C1CCN(S(=O)(=O)c2cc(C)ccc2OC)CC1	i	76	i	i	i	i
COc1ccc(NC(=O)Nc2ccc(O)c3ccccc23)cc1	nt	nt	nt	nt	72	nt
S=C1NCCNC(=S)NCCOCCOCCOCCN1	i	i	i	i	i	i
CCN1/C(=C/C(C)=C/c2sc3ccccc3[n+]2CC)Sc2ccccc21	i	99.8	i	i	i	i
O=c1[nH]c2c(oc3ccccc32)c(=O)n1Cc1ccccc1	nt	nt	nt	nt	i	nt
Cc1onc(-c2c(F)cccc2Cl)c1C(=O)OCn1nnc2ccccc2c1=O	i	99.4	i	i	i	i
Cc1cc(C)c(S(=O)(=O)Nc2ncccc2C)c(C)c1	nt	nt	nt	nt	i	nt
COC(=O)[C@H](Cc1ccccc1)NC(=O)NCCc1ccccc1F	nt	nt	nt	nt	i	nt
O=C(O)Cc1cn(Cc2cccc(Cl)c2)c2ccccc12	i	i	i	i	i	i
COc1ccc(C(=O)NCCCN=C2NS(=O)(=O)c3ccccc32)cc1	nt	nt	nt	nt	i	nt
O=C(OCC(=O)N1CCOCC1)c1cncc(Br)c1	nt	nt	nt	nt	i	nt
CCCCc1cc(=O)oc2cc(C)cc(O)c12	i	82	i	i	i	i
O=S(=O)(c1ccccc1)n1ccc2cccnc21	i	i	i	i	i	i
CCc1ccc2oc(-c3ccc(NC(C)=O)cc3)nc2c1	nt	nt	nt	nt	i	nt
Cc1ccc2nc(NC(=O)Cn3nc(C)c([N+](=O)[O-])c3C)sc2c1	i	69	i	i	i	i
CCOC(=O)C(=CNc1cscc1S(=O)(=O)C(C)C)C(=O)OCC	nt	nt	nt	nt	i	nt
CCC(OCC(O)CN1CCN(CCN2C(=O)c3cccc4cccc(c34)C2=O)CC1)c1ccccc1 (centres undefined)	i	97	i	i	i	i
COC(=O)c1ccc(CN2CCN(Cc3ccc(F)cc3)C(CCO)C2)cc1 (centres undefined)	i	59.2	i	i	i	i
COc1ccccc1N1CCN(C(=O)c2cc3c(s2)CCCCC3)CC1	nt	nt	nt	nt	i	nt
C=CCOc1ccc(/C=N/NC(=O)CN(c2cc(Cl)ccc2OC)S(=O)(=O)c2ccc(C)c([N+](=O)[O-])c2)cc1	i	97.4	i	i	i	i
Cc1c(C(=O)Oc2cccc3cccnc23)cccc1[N+](=O)[O-]	i	98	i	i	i	i
SMILES	Diaphorase inh	L major viab	Redox H2O2 prof	G6PDH counter	PfGluPho inh	Diaph act CS
O=C(Nc1ccc(Cl)c(Cl)c1)Nc1ccc(N2CCCC2)c(S(=O)(=O)Nc2ccccc2Cl)c1	i	99	i	i	i	i
COc1ccc(-c2nc(-c3ccccn3)ncc2S(C)(=O)=O)cc1	i	i	i	i	i	i
Cc1ccc(-c2nc(CSCC(=O)NCCCN3CCOCC3)c(C)o2)cc1	i	53	i	i	i	i
CCCOc1ccc(CNCCCOCC)cc1OC	i	70	i	i	i	i
Cc1ccccc1OCC(=O)Nc1ccc2c(c1)n(C)c(=O)n2C	i	i	i	i	i	i
O=C(CCN1C(=O)/C(=C\c2cccs2)SC1=S)NC1=NCCS1	i	i	i	i	i	i
Cc1ccccc1NC(=S)N(CCN1CCCCCC1)Cc1cccs1	i	i	i	i	i	i
CCOC(=O)Cc1csc(NC(=O)NC2(C(F)(F)F)Oc3cc(Cl)c(Cl)cc3O2)n1	i	i	i	51.3	i	i
Cc1ccccc1C(=O)Nc1nnc(SCC(=O)NCc2ccco2)s1	nt	nt	nt	nt	i	nt
